From article PMC3040319 (Pharmaceutical Research, 2010)
Marks after values point to notes of the source that are not given here.

Assay: Tissue accumulation of platinum in Oct1+/+ and Oct1-/- mice
Assay type: in vivo, mouse
Details: for Brain Normalized platinum / Heart Normalized platinum / Intestine Normalized platinum / Kidney Normalized platinum / Liver Normalized platinum / Muscle Normalized platinum: divided by plasma concentration
Summary of the method: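 Male FVB Oct1+/+ and Oct1-/- mice (8 weeks) were given 8 mg/kg in saline i.v. by tail vein and killed 1 h later. Liver, kidney, heart, lung, brain, intestine, spleen and muscle were snap-frozen. Total Pt was measured by ICP-MS in 10–30 mg tissue and reported as nmol/g tissue; plasma was reported in μM.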

[1] = OCT1 KO mice, 1 h after IV 8 mg/kg
[2] = OCT1 WT mice, 1 h after IV 8 mg/kg

[NH3+][Pt-2]([NH3+])([Cl])[n+]1ccccc1 (stereo not drawn) [CDPCP, cis-diammine(pyridine)chloroplatinum(II)]
total platinum in plasma, fold higher in Oct1-/- than wild-type mice (1 h after 8 mg/kg): 1.3 fold | Brain Absolute platinum, OCT1 WT/KO ratio (1 h after IV 8 mg/kg): 0.9 | Brain Normalized platinum, OCT1 WT/KO ratio (1 h after IV 8 mg/kg): 1.2 | Heart Absolute platinum, OCT1 WT/KO ratio (1 h after IV 8 mg/kg): 0.6** | Heart Normalized platinum, OCT1 WT/KO ratio (1 h after IV 8 mg/kg): 0.8* | Intestine Absolute platinum, OCT1 WT/KO ratio (1 h after IV 8 mg/kg): 2.8* | Kidney Absolute platinum, OCT1 WT/KO ratio (1 h after IV 8 mg/kg): 0.7* | Kidney Normalized platinum, OCT1 WT/KO ratio (1 h after IV 8 mg/kg): 1.0 | Liver Absolute platinum, OCT1 WT/KO ratio (1 h after IV 8 mg/kg): 2.1** | Muscle Absolute platinum, OCT1 WT/KO ratio (1 h after IV 8 mg/kg): 0.8* | Muscle Normalized platinum, OCT1 WT/KO ratio (1 h after IV 8 mg/kg): 1.0 | Plasma platinum, OCT1 WT/KO ratio (1 h after IV 8 mg/kg): 0.8** | Brain Absolute platinum [1]: 0.487 ± 0.128 pmol/g tissue | Heart Absolute platinum [1]: 15.4 ± 1.83 pmol/g tissue | Intestine Absolute platinum [1]: 32.3 ± 14.2 pmol/g tissue | Kidney Absolute platinum [1]: 44.3 ± 11.5 pmol/g tissue | Liver Absolute platinum [1]: 38.2 ± 8.51 pmol/g tissue | Muscle Absolute platinum [1]: 2.08 ± 0.292 pmol/g tissue | Plasma platinum [1]: 17.2 ± 2.11 µM | Brain Normalized platinum [1]: 0.0282 ± 0.00518 ml/g tissue | Heart Normalized platinum [1]: 0.898 ± 0.0813 ml/g tissue | Intestine Normalized platinum [1]: 1.84 ± 0.571 ml/g tissue | Kidney Normalized platinum [1]: 2.47 ± 0.552 ml/g tissue | Liver Normalized platinum [1]: 2.23 ± 0.440 ml/g tissue | Muscle Normalized platinum [1]: 0.122 ± 0.0201 ml/g tissue | Brain Absolute platinum [2]: 0.436 ± 0.116 pmol/g tissue | Heart Absolute platinum [2]: 9.77 ± 1.20 pmol/g tissue | Intestine Absolute platinum [2]: 90.9 ± 28.0 pmol/g tissue | Kidney Absolute platinum [2]: 32.1 ± 2.93 pmol/g tissue | Liver Absolute platinum [2]: 81.8 ± 9.31 pmol/g tissue | Muscle Absolute platinum [2]: 1.62 ± 0.144 pmol/g tissue | Plasma platinum [2]: 13.5 ± 1.72 µM | Brain Normalized platinum [2]: 0.0328 ± 0.0114 ml/g tissue | Heart Normalized platinum [2]: 0.725 ± 0.0747 ml/g tissue | Intestine Normalized platinum [2]: 7.13 ± 2.47 ml/g tissue | Kidney Normalized platinum [2]: 2.40 ± 0.374 ml/g tissue | Liver Normalized platinum [2]: 6.09 ± 0.792 ml/g tissue | Muscle Normalized platinum [2]: 0.121 ± 0.0118 ml/g tissue
